The source made the active and inactive calls. The calls are words filed in the database; no cut-off is given here. Peptide text beside a SMILES is read from it. * marks the point of attachment. Carbamoyl(2-ClEt,NO) = O=NN(CCCl)C(=O)*; Boc = CC(C)(C)OC(=O)*; For = O=C*
How the values were obtained:
L1210 [1] = assay: Antitumor activity against L1210 Leukemia in mice at a dose of 30 mg/kg was determined.; type: functional, Mus musculus
Outline: (§1)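 L1210 leukemia in mice, 10 per group, treated with one ip injection 1 day after tumor transplantation at 0.1 mL/10 g body weight. Dose was dissolved in 0.2 mL DMSO and diluted to 10 mL with 0.9% NaCl. Controls received saline or solvent. %ILS = [(T − C)/C] × 100, using median survival days. Cures were scored on day 60 post-transplant.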

L1210 [2] = assay: Antitumor activity against L1210 Leukemia in mice at a dose of 200 mg/kg expressed as percent of increase in life span after day 60s was determined.; type: functional; conditions: Mus musculus
Outline: (§2)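 L1210 leukemia-bearing mice, 10 per group; controls got saline or solvent. Dose was dissolved in 0.2 mL DMSO, diluted to 10 mL with 0.9% NaCl, and given as one ip injection (0.1 mL/10 g body weight) 1 day after transplantation. %ILS = [(T − C)/C] × 100 from median survival days, treated versus untreated. Cures were counted on day 60 after transplantation.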

L1210 [3] = assay: Antitumor activity against L1210 Leukemia in mice at a dose of 200 mg/kg was determined.; type: functional, Mus musculus; outline: as §1
L1210 [4] = assay: Antitumor activity against L1210 Leukemia in mice at a dose of 100 mg/kg was determined.; type: functional, Mus musculus; outline: as §1
L1210 [5] = assay: Antitumor activity against L1210 Leukemia in mice at a dose of 100 mg/kg expressed as percent of increase in life span after day 60s was determined.; type: functional; conditions: Mus musculus; outline: as §2
[6] = Antitumor activity against L1210 Leukemia in mice expressed as 50% lethal dose was determined at 200 mg/kg; type: ADME, organism-based; parameters: dose 200 mg/kg; conditions: mouse, in vivo
L1210 [7] = assay: Antitumor activity against L1210 Leukemia in mice at a dose of 30 mg/kg expressed as percent of increase in life span after day 60s was determined.; type: functional; conditions: Mus musculus; outline: as §2
[8] = Antitumor activity against L1210 Leukemia in mice expressed as 50% lethal dose was determined at a dose of 100 mg/kg; type: ADME, organism-based; parameters: dose 100 mg/kg; conditions: mouse, in vivo
L1210 [9] = assay: Antitumor activity against L1210 Leukemia in mice at a dose of 50 mg/kg was determined.; type: functional, Mus musculus; outline: as §1
L1210 [10] = assay: Antitumor activity against L1210 Leukemia in mice at a dose of 50 mg/kg expressed as percent of increase in life span after day 60s was determined.; type: functional; conditions: Mus musculus; outline: as §2
L1210 [11] = assay: Antitumor activity against L1210 Leukemia in mice at a dose of 30 mg/kg expressed as percent of increase in life span after day 60s was determined; no effect; type: functional, organism-based; parameters: dose 30 mg/kg; conditions: Mus musculus; outline: as §2
L1210 [12] = assay: Antitumor activity against L1210 Leukemia in mice at a dose of 100 mg/kg expressed as percent of increase in life span after day 60s was determined; no effect; type: functional, organism-based; parameters: dose 100 mg/kg; conditions: Mus musculus; outline: as §2
[13] = Antitumor activity against L1210 Leukemia in mice expressed as 50% lethal dose was determined at a dose of 130 mg/kg; type: ADME, organism-based; parameters: dose 130 mg/kg; conditions: mouse, in vivo
L1210 [14] = assay: Antitumor activity against L1210 Leukemia in mice at a dose of 130 mg/kg was determined.; type: functional, Mus musculus
L1210 [15] = assay: Antitumor activity against L1210 Leukemia in mice at a dose of 200 mg/kg expressed as percent of increase in life span or the percent of surviving animals on day 60 was determined.; type: functional; conditions: Mus musculus, L1210, 1440 h; outline: as §2

SMILES	MED (L1210 [3]) [mmol/kg]	MED (L1210 [4]) [mmol/kg]	ILS at 100 mg/kg (L1210 [5]) [%]	LD50 [6] [mg/kg]	further results
CC(C)[C@H](NC(=O)[C@@H]1CCCN1C(=O)[C@H](CCCCNC=O)NC(=O)N(CCCl)N=O)C(N)=O	0.4	0.2	110	260	MED (L1210 [1]): 0.059 mmol/kg; ILS at 200 mg/kg (L1210 [2]): 190%; ILS at 30 mg/kg (L1210 [7]): 70%
CC(C)[C@H](NC(=O)[C@@H]1CCCN1C(=O)[C@H](CCCCNC(=O)OC(C)(C)C)NC(=O)[C@@H]1CCCN1C(=O)N(CCCl)N=O)C(N)=O ({Carbamoyl(2-ClEt,NO)}-PK(Boc)PV-NH2) [listing 1 of 2 here]				300	
CC(C)[C@H](NC(=O)[C@@H]1CCCN1C(=O)[C@H](CCCCNC(=O)N(CCCl)N=O)NC(=O)N(CCCl)N=O)C(N)=O		0.16	380		LD50 [8]: 250 mg/kg
CC(C)[C@H](NC(=O)[C@@H]1CCCN1C(=O)N(CCCl)N=O)C(N)=O		0.28			LD50 [8]: 150 mg/kg
CC(C)[C@H](NC(=O)[C@@H]1CCCN1C(=O)[C@H](CCCCNC=O)NC(=O)[C@@H]1CCCN1C(=O)N(CCCl)N=O)C(N)=O ({Carbamoyl(2-ClEt,NO)}-PK(For)PV-NH2)	0.32	0.16	80	250	MED (L1210 [9]): 0.083 mmol/kg; ILS at 50 mg/kg (L1210 [10]): 40%; ILS at 200 mg/kg (L1210 [2]): 80%
CC(C)[C@H](NC(=O)[C@@H]1CCCN1C(=O)[C@H](CCCCNOC(=O)C(C)(C)C)NC(=O)[C@@H]1CCCN1C(=O)N(CCCl)N=O)C(N)=O					ILS (L1210 [11]): inactive; ILS (L1210 [12]): inactive
CC(C)[C@H](NC(=O)[C@@H]1CCCN1C(=O)[C@H](CCCCN)NC(=O)N(CCCl)N=O)C(N)=O.Cl					LD50 [13]: 175 mg/kg; MED (L1210 [14]): 0.25 mmol/kg
CC(C)[C@H](NC(=O)[C@@H]1CCCN1C(=O)[C@H](CCCCNC(=O)OC(C)(C)C)NC(=O)[C@@H]1CCCN1C(=O)N(CCCl)N=O)C(N)=O ({Carbamoyl(2-ClEt,NO)}-PK(Boc)PV-NH2) [listing 2 of 2 here]	0.3	0.15			MED (L1210 [1]): 0.045 mmol/kg; ILS at 200 mg/kg (L1210 [15]): 30%
CC(C)[C@H](NC(=O)[C@@H]1CCCN1C(=O)[C@@H](N)CCCCNC=O)C(N)=O.Cl (H-Lys(For)-Pro-Val-NH2)		0.24			ILS (L1210 [12]): inactive
NC(=O)C1CCCN1C(=O)N(CCCl)N=O (centres undefined)		0.403	420		LD50 [8]: 140 mg/kg
CC(C)[C@H](NC(=O)[C@@H]1CCCN1C(=O)[C@H](CCCCNC(=O)N(CCCl)N=O)NC(=O)[C@@H]1CCCN1C(=O)N(CCCl)N=O)C(N)=O ({Carbamoyl(2-ClEt,NO)}-PK(Carbamoyl(2-ClEt,NO))PV-NH2)	0.28	0.14		220	MED (L1210 [1]): 0.042 mmol/kg; ILS at 200 mg/kg (L1210 [2]): 120%; ILS at 30 mg/kg (L1210 [7]): 100%

Source: ChEMBL document CHEMBL1123865, “Synthesis and antitumor activity of N-terminal proline-containing peptide-(chloroethyl)nitrosoureas” (J Med Chem, 1987)
